From ChEMBL document CHEMBL3098028, “Synthesis and in vitro and in vivo pharmacological evaluation of new 4-aminoquinoline-based compounds” (ACS Med Chem Lett, 2013)

Tests used:
Cytochrome P450 2A6 = molecular target: T1, Cytochrome P450 2A6 (Homo sapiens, UniProt P11509); assay: Inhibition of CYP2A6 in human liver microsomes assessed as coumarin 7-hydroxylation after 20 mins by LC-MS/MS analysis; type: ADME
T1 sequence (P11509 whole entry): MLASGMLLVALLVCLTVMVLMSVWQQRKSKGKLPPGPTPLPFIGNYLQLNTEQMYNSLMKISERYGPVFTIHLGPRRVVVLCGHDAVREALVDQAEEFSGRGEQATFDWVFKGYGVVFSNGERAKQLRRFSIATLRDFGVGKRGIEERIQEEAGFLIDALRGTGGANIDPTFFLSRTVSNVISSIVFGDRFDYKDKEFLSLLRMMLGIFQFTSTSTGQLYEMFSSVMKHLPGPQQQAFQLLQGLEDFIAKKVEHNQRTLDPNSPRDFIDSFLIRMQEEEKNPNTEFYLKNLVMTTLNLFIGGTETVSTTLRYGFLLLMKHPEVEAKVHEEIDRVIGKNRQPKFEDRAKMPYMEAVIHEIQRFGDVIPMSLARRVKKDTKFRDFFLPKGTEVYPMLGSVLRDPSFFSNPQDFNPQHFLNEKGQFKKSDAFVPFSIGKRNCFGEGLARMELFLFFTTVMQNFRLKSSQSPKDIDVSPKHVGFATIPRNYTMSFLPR

Mus musculus [1] = assay: AUC (0 to infinity) in C57BL/6 mouse at 20 mg/kg, po; type: ADME, organism-based, Plasma; design: time infinity, dose 20 mg/kg, route oral; conditions: in vivo
Outline: (§1)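 Healthy male C57/BL6 mice received a single intravenous dose (2.5 or 5.0 mg/kg) or oral dose (20 or 40 mg/kg). Plasma concentrations were followed over time to give AUC0-∞ in min·μmol/L, alongside t1/2, CL, Vd, Vss, Cmax, Tmax and oral bioavailability. Values are means of five animals.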

[2] = Drug metabolism in hepatocytes (unknown origin) assessed as 2-(5-((4-chlorophenyl)(2-(7-chloroquinolin-4-ylamino)ethylamino)methyl)-1H-tetrazol-1-yl)-2-methylpropan-1-ol level at 5 uM after 6 hrs by LC-MS/MS analysis; type: ADME, cell-based, Hepatocyte
CHO = assay: Cytotoxicity against CHO cells; type: cell-based; conditions: Cricetulus griseus
Mus musculus [3] = assay: AUC (0 to infinity) in C57BL/6 mouse at 2.5 mg/kg, iv; type: ADME, organism-based, Plasma; design: time infinity, dose 2.5 mg/kg, route intravenous; conditions: in vivo; outline: as §1
Cytochrome P450 2C8 = molecular target: T2, Cytochrome P450 2C8 (Homo sapiens, UniProt P10632); assay: Inhibition of CYP2C8 in human liver microsomes assessed as paclitaxel 6alpha-hydroxylation after 20 mins by LC-MS/MS analysis; type: ADME
T2 sequence (P10632 whole entry): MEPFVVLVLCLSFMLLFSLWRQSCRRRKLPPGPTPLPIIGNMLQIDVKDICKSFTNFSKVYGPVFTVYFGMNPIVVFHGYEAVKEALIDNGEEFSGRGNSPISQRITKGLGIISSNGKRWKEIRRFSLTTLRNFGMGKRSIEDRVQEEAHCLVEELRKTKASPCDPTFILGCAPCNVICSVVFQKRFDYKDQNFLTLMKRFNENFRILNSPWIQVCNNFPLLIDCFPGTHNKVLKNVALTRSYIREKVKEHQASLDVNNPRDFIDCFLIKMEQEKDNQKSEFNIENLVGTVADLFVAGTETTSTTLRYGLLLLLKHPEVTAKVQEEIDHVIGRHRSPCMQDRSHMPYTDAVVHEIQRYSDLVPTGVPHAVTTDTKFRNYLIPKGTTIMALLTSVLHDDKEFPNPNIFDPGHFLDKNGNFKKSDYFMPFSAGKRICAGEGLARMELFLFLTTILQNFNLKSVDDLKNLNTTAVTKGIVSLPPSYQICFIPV

CC(C)(C)n1nnnc1C(NCCNc1ccnc2cc(Cl)ccc12)c1ccc(Cl)cc1 (stereo unspecified)
IC50 (Cytochrome P450 2A6): > 20 µM
AUC (Mus musculus [1]): 222 µmol·min/L
Drug metabolism [2]: Active
IC50 (CHO): 97.8 µM
AUC (Mus musculus [3]): 107 µmol·min/L
IC50 (Cytochrome P450 2C8): 12.7 µM
